Data from ChEMBL document CHEMBL1157912, “Impact of nature and length of linker incorporated in agonists on toll-like receptor 9-mediated immune responses” (J Med Chem, 2010).

Columns and labels:
[1] = target: T1, Toll-like receptor 9 (Mus musculus) (UniProt Q9EQU3); assay: Activation of mouse TLR9 expressed in HEK293 cells assessed as induction of NF-kappaB activity after 18 hrs by SEAP assay; assay type: cell-based
T1 sequence (whole entry): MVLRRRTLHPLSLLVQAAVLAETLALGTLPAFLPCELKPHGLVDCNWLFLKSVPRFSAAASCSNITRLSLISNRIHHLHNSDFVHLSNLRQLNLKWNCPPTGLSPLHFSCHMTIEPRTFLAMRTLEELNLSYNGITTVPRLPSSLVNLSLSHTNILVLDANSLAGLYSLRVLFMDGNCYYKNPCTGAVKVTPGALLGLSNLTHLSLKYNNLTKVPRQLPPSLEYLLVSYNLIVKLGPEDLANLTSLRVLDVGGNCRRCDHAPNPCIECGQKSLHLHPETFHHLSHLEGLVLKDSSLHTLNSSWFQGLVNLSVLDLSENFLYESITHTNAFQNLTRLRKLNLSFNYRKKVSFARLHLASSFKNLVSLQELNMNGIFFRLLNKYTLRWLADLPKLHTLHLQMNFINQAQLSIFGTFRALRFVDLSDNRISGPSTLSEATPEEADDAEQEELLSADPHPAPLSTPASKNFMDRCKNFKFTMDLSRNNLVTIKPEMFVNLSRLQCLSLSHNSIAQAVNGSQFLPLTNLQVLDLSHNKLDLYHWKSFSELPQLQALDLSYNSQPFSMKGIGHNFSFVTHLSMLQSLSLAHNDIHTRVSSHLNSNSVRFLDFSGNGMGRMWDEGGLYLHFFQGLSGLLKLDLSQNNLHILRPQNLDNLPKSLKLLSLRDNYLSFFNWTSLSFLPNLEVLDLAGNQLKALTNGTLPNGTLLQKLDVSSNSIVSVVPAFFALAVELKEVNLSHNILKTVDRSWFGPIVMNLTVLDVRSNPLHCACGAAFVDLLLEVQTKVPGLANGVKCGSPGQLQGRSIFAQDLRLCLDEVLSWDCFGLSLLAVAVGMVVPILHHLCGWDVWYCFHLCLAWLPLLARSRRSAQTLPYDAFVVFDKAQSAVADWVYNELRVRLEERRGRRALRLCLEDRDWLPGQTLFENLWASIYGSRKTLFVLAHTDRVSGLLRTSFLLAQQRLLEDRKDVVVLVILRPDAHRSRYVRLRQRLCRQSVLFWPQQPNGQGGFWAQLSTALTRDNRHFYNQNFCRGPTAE
Procedure, shortened: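 HEK293 cells stably expressing mouse TLR9 were grown in DMEM with 10% heat-inactivated FBS. At 80% confluence they were transiently transfected with a SEAP reporter plasmid (100 ng/well, lipofectamine) for 6 h. Medium was then replaced and agonists were added for 18 h. Supernatant SEAP was read with QuantiBlue substrate at 620-645 nm. Results are expressed as fold NF-κB activity over PBS control.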

[2] = target: T1, Toll-like receptor 9 (Mus musculus); assay: Induction of TLR9-mediated IL6 production in C57BL/6 mouse spleen cells after 24 hrs by ELISA; assay type: cell-based
Procedure, shortened: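 C57BL/6 mouse spleen cells were cultured with agonists at 0.1, 0.3, 1, 3 and 10 μg/mL for 24 h. Secreted IL-12 and IL-6 in the supernatants were measured by ELISA. Values are averages of triplicate wells from one representative of at least two independent experiments.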

[3] = target: T2, Toll-like receptor 9 (Homo sapiens) (UniProt Q9NR96); assay: Induction of TLR9-mediated immune stimulation in human PBMC assessed as IL6 production at 2 ug/ml after 24 hrs by luminex multiplex assay (RVb = 0.01 ng/ml)
T2 sequence (whole entry): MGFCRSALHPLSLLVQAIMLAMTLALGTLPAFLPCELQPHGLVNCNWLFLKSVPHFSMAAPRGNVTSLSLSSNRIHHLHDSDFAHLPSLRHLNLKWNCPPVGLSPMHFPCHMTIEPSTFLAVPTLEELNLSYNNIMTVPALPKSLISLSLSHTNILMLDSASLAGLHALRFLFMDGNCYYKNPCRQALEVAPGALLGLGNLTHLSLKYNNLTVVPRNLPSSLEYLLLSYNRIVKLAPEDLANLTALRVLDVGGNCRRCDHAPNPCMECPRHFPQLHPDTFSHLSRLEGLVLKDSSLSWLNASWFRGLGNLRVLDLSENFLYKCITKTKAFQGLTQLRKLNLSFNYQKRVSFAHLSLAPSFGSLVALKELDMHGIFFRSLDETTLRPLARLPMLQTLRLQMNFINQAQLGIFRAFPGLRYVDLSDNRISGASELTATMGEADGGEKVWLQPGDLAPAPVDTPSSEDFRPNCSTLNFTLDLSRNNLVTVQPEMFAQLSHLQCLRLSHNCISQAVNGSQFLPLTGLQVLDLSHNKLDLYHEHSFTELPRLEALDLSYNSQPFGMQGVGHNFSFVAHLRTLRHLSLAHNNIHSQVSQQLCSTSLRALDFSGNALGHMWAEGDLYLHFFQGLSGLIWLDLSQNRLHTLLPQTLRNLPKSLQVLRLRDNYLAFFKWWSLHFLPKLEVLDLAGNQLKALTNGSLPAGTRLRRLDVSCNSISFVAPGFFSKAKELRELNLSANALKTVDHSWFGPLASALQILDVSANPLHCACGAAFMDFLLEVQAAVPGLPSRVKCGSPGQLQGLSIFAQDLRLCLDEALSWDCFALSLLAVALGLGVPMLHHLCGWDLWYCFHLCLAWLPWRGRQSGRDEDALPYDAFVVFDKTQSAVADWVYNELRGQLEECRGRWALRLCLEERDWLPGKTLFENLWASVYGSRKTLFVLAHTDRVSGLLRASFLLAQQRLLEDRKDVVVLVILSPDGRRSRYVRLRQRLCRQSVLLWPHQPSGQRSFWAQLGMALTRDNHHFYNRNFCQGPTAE

[4] = target: T2, Toll-like receptor 9 (Homo sapiens); assay: Induction of TLR9-mediated immune stimulation in human PBMC assessed as IL6 production at 10 ug/ml after 24 hrs by luminex multiplex assay (RVb = 0.01 ng/ml)
[5] = target: T2, Toll-like receptor 9 (Homo sapiens); assay: Induction of TLR9-mediated immune stimulation in human PBMC assessed as MIP1alpha production at 10 ug/ml after 24 hrs by luminex multiplex assay (RVb = 0.01 ng/ml)
[6] = target: T2, Toll-like receptor 9 (Homo sapiens); assay: Induction of TLR9-mediated immune stimulation in human PBMC assessed as MIP1beta production at 2 ug/ml after 24 hrs by luminex multiplex assay (RVb = 0.03 +/- 0.02 ng/ml)
[7] = target: T2, Toll-like receptor 9 (Homo sapiens); assay: Induction of TLR9-mediated immune stimulation in human PBMC assessed as MIP1beta production at 10 ug/ml after 24 hrs by luminex multiplex assay (RVb = 0.03 +/- 0.02 ng/ml)
[8] = target: T2, Toll-like receptor 9 (Homo sapiens); assay: Induction of TLR9-mediated immune stimulation in human PBMC assessed as RANTES production at 2 ug/ml after 24 hrs by luminex multiplex assay (RVb = 0.05 +/- 0.04 ng/ml)
[9] = target: T2, Toll-like receptor 9 (Homo sapiens); assay: Induction of TLR9-mediated immune stimulation in human PBMC assessed as MCP1 production at 2 ug/ml after 24 hrs by luminex multiplex assay (RVb = 0.08 +/- 0.02 ng/ml)

Compound | Activity [1] | Activity [2] | Activity [3] [ng/mL] | Activity [4] [ng/mL] | Activity [5] [ng/mL] | Activity [6] [ng/mL] | Activity [7] [ng/mL] | Activity [8] [ng/mL] | Activity [9] [ng/mL]
Cc1cn([C@H]2C[C@H](O[C@H]3C[C@@H](O)C[C@@H](OP(=O)(S)O[C@H]4C[C@H](n5cc(C)c(=O)[nH]c5=O)O[C@@H]4COP(=O)(S)O[C@H]4[C@@H](O)[C@H](n5ccc(N)nc5=O)O[C@@H]4COP(=O)(S)O[C@H]4C[C@H](n5cc(C)c(=O)[nH]c5=O)O[C@@H]4COP(=O)(S)O[C@H]4C[C@H](n5cc(C)c(=O)[nH]c5=O)O[C@@H]4COP(=O)(S)O[C@H]4C[C@H](n5ccc6c(=O)[nH]c(N)nc65)O[C@@H]4COP(=O)(S)O[C@H]4[C@@H](O)[C@H](n5ccc(N)nc5=O)O[C@@H]4COP(=O)(S)O[C@H]4C[C@H](n5cc(C)c(=O)[nH]c5=O)O[C@@H]4COP(=O)(S)O[C@H]4[C@@H](O)[C@H](n5cnc6c(=O)[nH]c(N)nc65)O[C@@H]4COP(=O)(S)O[C@H]4C[C@H](n5cc(C)c(=O)[nH]c5=O)O[C@@H]4COP(=O)(S)O[C@H]4[C@@H](O)[C@H](n5ccc(N)nc5=O)O[C@@H]4COP(=O)(S)O[C@H]4C[C@H](n5cc(C)c(=O)[nH]c5=O)O[C@@H]4CO)C3)[C@@H](COP(=O)(S)O[C@H]3[C@@H](O)[C@H](n4ccc(N)nc4=O)O[C@@H]3COP(=O)(S)O[C@H]3C[C@H](n4cc(C)c(=O)[nH]c4=O)O[C@@H]3COP(=O)(S)O[C@H]3C[C@H](n4cc(C)c(=O)[nH]c4=O)O[C@@H]3COP(=O)(S)O[C@H]3C[C@H](n4ccc5c(=O)[nH]c(N)nc54)O[C@@H]3COP(=O)(S)O[C@H]3[C@@H](O)[C@H](n4ccc(N)nc4=O)O[C@@H]3COP(=O)(S)O[C@H]3C[C@H](n4cc(C)c(=O)[nH]c4=O)O[C@@H]3COP(=O)(S)O[C@H]3[C@@H](O)[C@H](n4cnc5c(=O)[nH]c(N)nc54)O[C@@H]3COP(=O)(S)O[C@H]3C[C@H](n4cc(C)c(=O)[nH]c4=O)O[C@@H]3COP(=O)(S)O[C@H]3[C@@H](O)[C@H](n4ccc(N)nc4=O)O[C@@H]3COP(=O)(S)O[C@H]3C[C@H](n4cc(C)c(=O)[nH]c4=O)O[C@@H]3CO)O2)c(=O)[nH]c1=O (stereo partly drawn) | Dose-dependent effect | Dose-dependent effect | 0.3 | 0.67 | 0.67 | 0.13 | 2.15 | 0.93 | 0.29
Cc1cn([C@H]2C[C@H](O[C@@H]3C[C@@H](O)C[C@@H](OP(=O)(S)O[C@H]4C[C@H](n5cc(C)c(=O)[nH]c5=O)O[C@@H]4COP(=O)(S)O[C@H]4[C@@H](O)[C@H](n5ccc(N)nc5=O)O[C@@H]4COP(=O)(S)O[C@H]4C[C@H](n5cc(C)c(=O)[nH]c5=O)O[C@@H]4COP(=O)(S)O[C@H]4C[C@H](n5cc(C)c(=O)[nH]c5=O)O[C@@H]4COP(=O)(S)O[C@H]4C[C@H](n5ccc6c(=O)[nH]c(N)nc65)O[C@@H]4COP(=O)(S)O[C@H]4[C@@H](O)[C@H](n5ccc(N)nc5=O)O[C@@H]4COP(=O)(S)O[C@H]4C[C@H](n5cc(C)c(=O)[nH]c5=O)O[C@@H]4COP(=O)(S)O[C@H]4[C@@H](O)[C@H](n5cnc6c(=O)[nH]c(N)nc65)O[C@@H]4COP(=O)(S)O[C@H]4C[C@H](n5cc(C)c(=O)[nH]c5=O)O[C@@H]4COP(=O)(S)O[C@H]4[C@@H](O)[C@H](n5ccc(N)nc5=O)O[C@@H]4COP(=O)(S)O[C@H]4C[C@H](n5cc(C)c(=O)[nH]c5=O)O[C@@H]4CO)C3)[C@@H](COP(=O)(S)O[C@H]3[C@@H](O)[C@H](n4ccc(N)nc4=O)O[C@@H]3COP(=O)(S)O[C@H]3C[C@H](n4cc(C)c(=O)[nH]c4=O)O[C@@H]3COP(=O)(S)O[C@H]3C[C@H](n4cc(C)c(=O)[nH]c4=O)O[C@@H]3COP(=O)(S)O[C@H]3C[C@H](n4ccc5c(=O)[nH]c(N)nc54)O[C@@H]3COP(=O)(S)O[C@H]3[C@@H](O)[C@H](n4ccc(N)nc4=O)O[C@@H]3COP(=O)(S)O[C@H]3C[C@H](n4cc(C)c(=O)[nH]c4=O)O[C@@H]3COP(=O)(S)O[C@H]3[C@@H](O)[C@H](n4cnc5c(=O)[nH]c(N)nc54)O[C@@H]3COP(=O)(S)O[C@H]3C[C@H](n4cc(C)c(=O)[nH]c4=O)O[C@@H]3COP(=O)(S)O[C@H]3[C@@H](O)[C@H](n4ccc(N)nc4=O)O[C@@H]3COP(=O)(S)O[C@H]3C[C@H](n4cc(C)c(=O)[nH]c4=O)O[C@@H]3CO)O2)c(=O)[nH]c1=O (stereo partly drawn) | Dose-dependent effect | Dose-dependent effect | 0.3 | 0.89 | 0.76 | 0.12 | 2.45 | 0.5 | 0.25
